This is an account of results in publication PMC9033422 (RSC Advances, 2021).

For assay [1], the system named is human liver cancer cell lines SMMC-7721. The assay can be described thus: MTT cytotoxicity, SMMC-7721 cells, 24 h. The format is cell-based. Conditions: SMMC-7721, 24 h, read-out: IC50 (μM)/24 h SMMC-7721. The essentials: (§1)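 Cells (1 × 10^4 per well, triplicate) were pre-cultured 24 h at 37 °C, then exposed 24 h at 37 °C to test compound at 10, 25, 50, 100 and 200 μg mL−1, with drug-free and DMSO solvent controls. MTT (2 mg mL−1 stock in PBS) was added for 4 h and formazan dissolved in DMSO. A568 was read; inhibition % = (A control − A dosed)/A control × 100.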

For assay [2], the system named is human benign liver cell lines LO2. The assay is described as follows: MTT cytotoxicity, LO2 cells, 24 h. The class given is cell-based. Conditions: L02, 24 h, read-out: IC50 (μM)/24 h LO2. The essentials:
as §1

The subject of assay [3] is human liver cancer cell lines SMMC-7721. The assay is described as follows: MTT cytotoxicity of 12a in Fe2+ environment, SMMC-7721 cells, 48 h. The class given is cell-based. The conditions noted are these: SMMC-7721, 48 h, read-out: IC50 (μM)/48 h SMMC-7721 with Fe2+. The essentials:
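Cells at 1 × 10^4 per well, in triplicate, grew 12 h at 37 °C, then 12 h more in medium containing 100 μmol L−1 FeSO4. Medium was replaced with test compound (0.01, 0.1, 1, 10, 25 μg mL−1), with drug-free and DMSO solvent controls, for 48 h at 37 °C. MTT (2 mg mL−1 stock in PBS) was added for 4 h, formazan dissolved in DMSO, and A568 read.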

Assay [4] has as its system human benign colon cell lines CCD18CO. The assay is described as follows: MTT cytotoxicity of 12a, CCD18CO cells, 48 h. Conditions: CCD-18Co, read-out: IC50 (μM)/48 h CCD18CO. The class given is cell-based. The essentials: (§2)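 Seeding was 1 × 10^4 cells per well in triplicate, with 24 h pre-culture at 37 °C. No iron supplement was used. Test compound at 0.01, 0.1, 1, 10 and 25 μg mL−1 was given for 48 h at 37 °C, with drug-free and DMSO solvent controls. MTT (2 mg mL−1 stock in PBS) was added for 4 h, centrifuged, formazan dissolved in DMSO, and absorbance read at 568 nm.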

For assay [5], the system named is human benign breast cell lines MCF-10A. The assay is described as follows: MTT cytotoxicity of 12a, MCF-10A cells, 48 h. The format is cell-based. The conditions noted are these: read-out: IC50 (μM)/48 h MCF-10A. The essentials: as §2
Assay [6] has as its system human benign prostate cell lines RWPE-1. The assay can be described thus: MTT cytotoxicity of 12a, RWPE-1 cells, 48 h. Conditions: RWPE-1, 48 h, read-out: IC50 (μM)/48 h RWPE-1. The class given is cell-based. The essentials: as §2
The test system of assay [7] is MHCC97H cell lines. The assay is described as follows: Annexin V-FITC/PI flow cytometry apoptosis assay. The class given is cell-based, human. Conditions: 48 h. In short, it runs like this:
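MHCC97H cells were seeded in triplicate and pre-cultured 24 h at 37 °C. Medium was replaced with test compound at 0.01, 1 or 25 μg mL−1, alongside drug-free and DMSO solvent controls, for 48 h at 37 °C. Cells were detached with 0.25% trypsin without EDTA, stained with Annexin V-FITC/PI for 5–15 min at room temperature in the dark, and analysed by flow cytometry. Quadrants: live, early apoptotic, late apoptotic, necrotic.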

Bounds are passed on as bounds.

On to `C[C@H]1[C@H](N2CCS(=O)(=O)[C@@H](CCCCCCN3CCN(C4=C(Br)C(=O)O[C@@H]4O[C@H]4CC5CCC4(C)C5(C)C)CC3)C2)O[C@@H]2O[C@@]3(C)CC[C@H]4[C@H](C)CC[C@@H]1[C@@]24OO3` [Hybrid 12f, (5S)-3-Bromo-4-(4-(6-((S)-1,1-dioxido-4-((3R,5aS,6R,8aS,9R,10R,12R,12aR)-3,6,9-trimethyldecahydro-3H-3,12-epoxy[1,2]dioxepino[4,3-i]isochromen-10-yl)thiomorpholin-2-yl)hexyl)piperazin-1-yl)-5-(((2S)-1,7,7-trimethylbicyclo[2.2.1]heptan-2-yl)oxy)furan-2(5H)-one], for which the IC50 in assay [1] turned out to be 220 ± 30 µM; in assay [2], 300 ± 30 µM.

Regarding `C[C@H]1[C@H](N2CCS(=O)(=O)[C@@H](CCCCCCN3CCN(C4=C(Cl)C(=O)OC4O[C@H]4CC5CCC4(C)C5(C)C)CC3)C2)O[C@@H]2O[C@@]3(C)CC[C@H]4[C@H](C)CC[C@@H]1[C@@]24OO3` (stereo partly drawn) [Hybrid 12c, 3-Chloro-4-(4-(6-((S)-1,1-dioxido-4-((3R,5aS,6R,8aS,9R,10R,12R,12aR)-3,6,9-trimethyldecahydro-3H-3,12-epoxy[1,2]dioxepino[4,3-i]isochromen-10-yl)thiomorpholin-2-yl)hexyl)piperazin-1-yl)-5-(((2S)-1,7,7-trimethylbicyclo[2.2.1]heptan-2-yl)oxy)furan-2(5H)-one], the IC50 is 70 ± 40 µM in assay [1] and 70 ± 30 µM in assay [2].

As to `CC(C)[C@@H]1CC[C@@H](C)C[C@@H]1O[C@H]1OC(=O)C(Br)=C1N1CCN(CCCCCC[C@H]2CN([C@@H]3OC4O[C@@]5(C)CC[C@H]6[C@H](C)CC[C@@H]([C@H]3C)[C@@]46OO5)CCS2(=O)=O)CC1` (stereo partly drawn) [Hybrid 12e, (5S)-3-Bromo-4-(4-(6-((2S)-1,1-dioxido-4-((3R,5aS,6R,8aS,9R,10R,12aR)-3,6,9-trimethyldecahydro-3H-3,12-epoxy[1,2]dioxepino[4,3-i]isochromen-10-yl)thiomorpholin-2-yl)hexyl)piperazin-1-yl)-5-(((1S,2S,5R)-2-isopropyl-5-methylcyclohexyl)oxy)furan-2(5H)-one], the values for the IC50 in assay [1] and in assay [2] were 210 ± 20 µM and 330 ± 30 µM, respectively.

Consider `CC[C@]1(O)C[C@H]2CN(CCc3c([nH]c4ccccc34)[C@@](C(=O)OC)(c3cc4c(cc3OC)N(C=O)[C@H]3[C@@](O)(C(=O)OC)[C@H](OC(C)=O)[C@]5(CC)C=CCN6CC[C@]43[C@@H]65)C2)C1` [VCR, vincristine, reference compound], for which the IC50 came to 270 ± 30 µM in assay [1] and 300 ± 20 µM in assay [2].

In the case of `CC(C)[C@@H]1CC[C@@H](C)C[C@@H]1O[C@H]1OC(=O)C(Cl)=C1N1CCN(CCCCCC[C@H]2CN([C@@H]3OC4O[C@@]5(C)CC[C@H]6[C@H](C)CC[C@@H]([C@H]3C)[C@@]46OO5)CCS2(=O)=O)CC1` (stereo partly drawn) [Hybrid 12b, (5S)-3-Chloro-4-(4-(6-((2S)-1,1-dioxido-4-((3R,5aS,6R,8aS,9R,10R,12aR)-3,6,9-trimethyldecahydro-3H-3,12-epoxy[1,2]dioxepino[4,3-i]isochromen-10-yl)thiomorpholin-2-yl)hexyl)piperazin-1-yl)-5-(((1S,2S,5R)-2-isopropyl-5-methylcyclohexyl)oxy)furan-2(5H)-one], the IC50 in assay [1] stood at 320 ± 30 µM; in assay [2], 360 ± 30 µM.

Take `COC1OC(=O)C(Cl)=C1N1CCN(CCCCCC[C@H]2CN([C@@H]3OC4O[C@@]5(C)CC[C@H]6[C@H](C)CC[C@@H]([C@H]3C)[C@@]46OO5)CCS2(=O)=O)CC1` (stereo partly drawn) [Hybrid 12a, 3-Chloro-4-(4-(6-((2S)-1,1-dioxido-4-((3R,5aS,6R,8aS,9R,10R,12aR)-3,6,9-trimethyldecahydro-3H-3,12-epoxy[1,2]dioxepino[4,3-i]isochromen-10-yl)thiomorpholin-2-yl)hexyl)piperazin-1-yl)-5-methoxyfuran-2(5H)-one]: the IC50 in assay [1] turned out to be 30 ± 40 µM; in assay [2], 700 ± 20 µM; in assay [3], 20 ± 30 µM; in assay [4] it was 60 ± 40 µM; in assay [5] it was 40 ± 40 µM; in assay [6] it was 100 ± 30 µM. Besides, the percentage of apoptosis in assay [7] (0.01 μg mL^−1 (lowest concentration)) was 7.67%; in assay [7] (25 μg mL^−1 (highest concentration)), 59.76%.

`C[C@H]1[C@@H](O)O[C@@H]2O[C@@]3(C)CC[C@H]4[C@H](C)CC[C@@H]1[C@@]24OO3` [DHA, Dihydroartemisinin, reference compound]: the IC50 in assay [1] was over 700 µM; in assay [2], 220 ± 40 µM.

With `COC1OC(=O)C(Br)=C1N1CCN(CCCCCC[C@H]2CN([C@@H]3OC4O[C@@]5(C)CC[C@H]6[C@H](C)CC[C@@H]([C@H]3C)[C@@]46OO5)CCS2(=O)=O)CC1` (stereo partly drawn) [Hybrid 12d, 3-Bromo-4-(4-(6-((2S)-1,1-dioxido-4-((3R,5aS,6R,8aS,9R,10R,12aR)-3,6,9-trimethyldecahydro-3H-3,12-epoxy[1,2]dioxepino[4,3-i]isochromen-10-yl)thiomorpholin-2-yl)hexyl)piperazin-1-yl)-5-methoxyfuran-2(5H)-one], the IC50 came to 340 ± 20 µM in assay [1] and 370 ± 40 µM in assay [2].
